Activity calls are given as the source filed them. The rule behind the calls is not given here.
What was measured:
[1] = Antioxidant activity assessed as reduction of Copper(I) at 5 uM; type: functional
[2] = Antioxidant activity assessed as Cu2+ chelating activity at 5 uM; type: functional
HL-60 = assay: Cytotoxicity against human HL60 cells after 72 hrs; type: functional, cell-based; details: HL-60, 72 h
Summary of the method: (§1)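 Human A549 (lung) and HL-60 (leukemia) cancer cells were exposed to compounds up to a maximum of 100 µM, and cell growth was measured. IC50 is the concentration that inhibits 50% of cell growth, reported as mean ± SD of experiments run in triplicate. Mitoxantrone served as the reference compound.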

A549 = assay: Cytotoxicity against human A549 cells after 72 hrs; type: functional, cell-based; details: A549, 72 h; summary of the method: as §1
[3] = Antioxidant activity assessed as Cu2+ chelating activity at 1 uM; type: functional
[4] = Antioxidant activity assessed as reduction of Copper(I) at 1 uM; type: functional
[5] = Antioxidant activity assessed as trolox equivalents of peroxyl radical scavenging activity at 1 uM by ORAC assay; type: functional
[6] = Antioxidant activity assessed as trolox equivalents of peroxyl radical scavenging activity at 5 uM by ORAC assay; type: functional

In the case of `CC(=O)OC(C)(C)[C@@H](C)CC[C@@H](C)[C@H]1CC[C@H]2[C@@H]3C[C@@H](O)[C@@]4(O)C[C@@H](O)CC[C@]4(C)[C@H]3CC[C@]12C`, the Activity [1] is reported as “inactive”, the Activity [2] is reported as “inactive” and the IC50 (HL-60) is reported as 42.8 µM. For the same molecule, the IC50 (A549) was 36.5 µM, the Activity [3] was “inactive” and the Activity [4] was “inactive”. The Activity [5] was “inactive”.

For `C=C1CC/C=C(\C)CC[C@@H](C2=CC[C@H](C(C)(C)O)OC2)C[C@H]1O` [LOBOCOMPACTOL B], the Activity [1] was “inactive”, the Activity [2] was “inactive” and the IC50 (HL-60) was 37.5 µM. The IC50 (A549) was over 100 µM, the Activity [3] was “inactive” and the Activity [4] was “inactive”. The Activity [6] was 1.3 µM.

Molecule `O=C1c2c(O)ccc(O)c2C(=O)c2c(NCCNCCO)ccc(NCCNCCO)c21` [MITOXANTRONE] has an IC50 (HL-60) of 8.1 µM and an IC50 (A549) of 7.83 µM.

For `C[C@H](CC[C@H](C)C(C)(C)O)[C@H]1CC[C@H]2[C@@H]3C[C@@H](O)[C@@]4(O)C[C@@H](O)CC[C@]4(C)[C@H]3CC[C@]12C`, the Activity [1] was “inactive”, the Activity [2] was “inactive” and the IC50 (HL-60) was 59.1 µM. For the same molecule, the IC50 (A549) was over 100 µM, the Activity [3] was “inactive” and the Activity [4] was “inactive”. The Activity [5] was “inactive”.

In the case of `C=C(CC[C@@H](C)[C@H]1CC[C@@H]([C@@H]2CC=C3C[C@@H](O)CC[C@]3(C)C2=O)[C@]1(C)CCO)C(C)C`, the Activity [1] is reported as “inactive”, the Activity [2] is reported as “inactive” and the IC50 (HL-60) is reported as 17.8 µM. The IC50 (A549) was 4.97 µM, the Activity [3] was “inactive” and the Activity [4] was “inactive”. The Activity [5] was “inactive”.

In the case of `C=C[C@@]1(C)CC[C@H](C2=CC[C@H](C(C)(C)O)OC2=O)C[C@@H]1C(=C)C` [LOBATRIENOLIDE], the Activity [1] is reported as “inactive”, the Activity [2] is reported as “inactive” and the IC50 (HL-60) is reported as 24.8 µM. The IC50 (A549) was 23 µM, the Activity [3] was “inactive” and the Activity [4] was “inactive”. The Activity [5] was “inactive”.

In the case of `C=C1CC/C=C(\C)CC[C@H](C2=CC[C@H](C(C)(C)O)OC2)C[C@H]1O` [LOBOCOMPACTOL A], the Activity [1] is reported as “inactive”, the Activity [2] is reported as “inactive” and the IC50 (HL-60) is reported as 48.2 µM. For the same molecule, the IC50 (A549) was over 100 µM, the Activity [3] was “inactive” and the Activity [4] was “inactive”. It also gave an Activity [6] of 1.4 µM.

With `C=C[C@@]1(C)CC[C@H](C2=CC[C@H](C(C)(C)O)OC2)C[C@@H]1C(=C)C` [LOBATRIENE] the Activity [1] was “inactive”, the Activity [2] was “inactive” and the IC50 (HL-60) was 33.8 µM. For the same molecule, the IC50 (A549) was 31.1 µM, the Activity [3] was “inactive” and the Activity [4] was “inactive”. For the same molecule, the Activity [5] was “inactive”.

— ChEMBL document CHEMBL1759843, “Cytotoxic and antioxidant activities of diterpenes and sterols from the Vietnamese soft coral Lobophytum compactum” (Bioorg Med Chem Lett, 2011)
